The RNAGym collection of RNA variant scans (doi:10.1126/science.aae0568)
Variants at the floor of the assay were thinned out.

B1: tRNA (parent)
chain: GUUCCGUUGGCGUAAUGGUAACGCGUCUCCCUCCUAAGGAGAAGACUGCGGGUUCGAGUCCCGUACGGAACG

Variants of: B1
Experiment: yeast fitness relative to wild type (ratio to wild type); higher = fitter; tRNA-Arg(CCU), competitive growth, 37 C, YPD
Procedure, shortened: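 Genotype frequency changes were the basis for Darwinian fitness relative to wild type. The frequencies came from 100-nucleotide paired-end sequencing of gene amplicons from the start population and each end population of pooled yeast strains with tRNA-Arg(CCU) gene variants at the native locus. Competition ran in YPD at 37°C for 24 hours in six replicates, genotypes needed ≥ 100 starting reads, and estimates < 0.5 were set to 0.5.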

| Variant | yeast fitness |
| --- | --- |
| A15G G38C | 0.669 |
| A15G G38C C60G | ≤ 0.5 |
| A15G G38C C66U | ≤ 0.5 |
| A15G G38C U64A G68A A69C | ≤ 0.5 |
| A15G G39A | 0.959 |
| A15G G39A A69U | 0.774 |
| A15G G39A A70C | 0.742 |
| A15G G39A C49U | 0.679 |
| A15G G39A C62G | 0.568 |
| A15G G39C A40C | 0.622 |
| A15G G39C A42C | 0.553 |
| A15G G39C C62U G63C | ≤ 0.5 |
| A15G G39C U54C C55U | ≤ 0.5 |
| A15G G41A A69U | 0.615 |
| A15G G41A C49A C66A | 0.53 |
| A15G G41A U53G | ≤ 0.5 |
| A15G G41C | 0.827 |
| A15G G41C A45G | ≤ 0.5 |
| A15G G41C C49G C55U C61A | 0.638 |
| A15G G41C G51C | ≤ 0.5 |
| A15G G44A C49U G50C A70G | ≤ 0.5 |
| A15G G44A G50C A70G | ≤ 0.5 |
| A15G G44C | 0.785 |
| A15G G44C C61U | 0.607 |

| Variant | yeast fitness |
| --- | --- |
| A15G G44C U59A | ≤ 0.5 |
| A15G G48A A65U | 0.759 |
| A15G G48A A70C | 0.748 |
| A15G G48A G58C | 0.759 |
| A15G G48C A57U | 0.511 |
| A15G G48C A69U | 0.636 |
| A15G G48C C61A | ≤ 0.5 |
| A15G G48C G51A | ≤ 0.5 |
| A15G G50A A57G | 0.584 |
| A15G G50A G56A | 0.552 |
| A15G G51A | 0.668 |
| A15G G51A A65U | ≤ 0.5 |
| A15G G52A | 0.772 |
| A15G G52C | 0.568 |
| A15G G52C A70U | ≤ 0.5 |
| A15G G52U | 0.73 |
| A15G G56C | 0.651 |
| A15G G56C C61U | ≤ 0.5 |
| A15G G56C C66G | ≤ 0.5 |
| A15G G58A | 0.909 |
| A15G G58C | 0.949 |
| A15G G58C G68A | 0.593 |
| A15G G63C A65G | 0.543 |
| A15G G63C A69U | 0.651 |

| Variant | yeast fitness |
| --- | --- |
| A15G G67A A69U | 0.637 |
| A15G G68C | 0.648 |
| A15G G68U | 0.782 |
| A15G U16A | 0.919 |
| A15G U16A A20G U28A C30A C33A A36U A69C | ≤ 0.5 |
| A15G U16A G38C C62G G68A | ≤ 0.5 |
| A15G U16A U19C C30U G52C | ≤ 0.5 |
| A15G U16C | 0.927 |
| A15G U16C A20C A21U U26C | ≤ 0.5 |
| A15G U16C C29G G41A | 0.599 |
| A15G U16C C34U G44C | ≤ 0.5 |
| A15G U16C C34U G44C C61U | ≤ 0.5 |
| A15G U19A | 1.13 |
| A15G U19A U28A G63A | ≤ 0.5 |
| A15G U19C A21G | 0.656 |
| A15G U19C A37U | 0.622 |
| A15G U19C C46G C55U | ≤ 0.5 |
| A15G U26A C60U A70C | 0.52 |
| A15G U26A G41A U64A A70C | ≤ 0.5 |
| A15G U26C | 0.802 |
| A15G U26C G44A G50C A70G | ≤ 0.5 |
| A15G U26C G63A | ≤ 0.5 |
| A15G U26C U32A C34U G38C G51A A57C C66U | ≤ 0.5 |
| A15G U26G | 0.703 |

| Variant | yeast fitness |
| --- | --- |
| A15G U26G A65C | 0.632 |
| A15G U26G C30U | ≤ 0.5 |
| A15G U26G C30U A37C G39C C61G A69G | ≤ 0.5 |
| A15G U26G G41C A43C C66A | ≤ 0.5 |
| A15G U28A C34G C46A | 0.501 |
| A15G U28A C34G C46A A69G | ≤ 0.5 |
| A15G U28C A37C | ≤ 0.5 |
| A15G U28C C30U A69U | 0.633 |
| A15G U28C U35A G38A C46G C62U | 0.718 |
| A15G U28G A42U G48A | ≤ 0.5 |
| A15G U28G A42U G48A C61U | ≤ 0.5 |
| A15G U32A G38A | 0.525 |
| A15G U32A G38A A69U | ≤ 0.5 |
| A15G U32A G38A G52A C66U | ≤ 0.5 |
| A15G U32A G52C G68A | ≤ 0.5 |
| A15G U32C | 0.983 |
| A15G U32G A43C | ≤ 0.5 |
| A15G U35A A57G G58U C62G | ≤ 0.5 |
| A15G U35A C62A G63C | ≤ 0.5 |
| A15G U35A G52A U59C C66A G67A | ≤ 0.5 |
| A15G U35G A45U | ≤ 0.5 |
| A15G U47C A69C | 0.754 |
| A15G U47G A69C | ≤ 0.5 |
| A15G U47G G56A | ≤ 0.5 |

| Variant | yeast fitness |
| --- | --- |
| A15G U53A | 0.667 |
| A15G U53C C61G | ≤ 0.5 |
| A15G U53G | 0.61 |
| A15G U54A | 0.648 |
| A15G U54A C61U | 0.57 |
| A15G U54A C62U | ≤ 0.5 |
| A15G U54C | 0.905 |
| A15G U54C C55G C61G A65U | ≤ 0.5 |
| A15G U54G | 0.612 |
| A15G U64C | 0.976 |
| A15U A20C C34A G68C | ≤ 0.5 |
| A15U A20C G23A C30U | ≤ 0.5 |
| A15U A20C G23A G50C | 0.577 |
| A15U A20C G23A G50C G63A | ≤ 0.5 |
| A15U A20C G48A A69C | ≤ 0.5 |
| A15U A20C G50C | ≤ 0.5 |
| A15U A20C G67U | 0.605 |
| A15U A20C U32G | ≤ 0.5 |
| A15U A20G A45U | ≤ 0.5 |
| A15U A20G C27U C30A | ≤ 0.5 |
| A15U A20G C27U C66A | ≤ 0.5 |
| A15U A20G G41C C60U G67A | ≤ 0.5 |
| A15U A20G G52C A65U G67C | ≤ 0.5 |
| A15U A20G G63C | 0.555 |

| Variant | yeast fitness |
| --- | --- |
| A15U A20G U28A C33G | ≤ 0.5 |
| A15U A20U G56C | ≤ 0.5 |
| A15U A21C C29A U32A | 0.728 |
| A15U A21C C49A | ≤ 0.5 |
| A15U A21C G52A | ≤ 0.5 |
| A15U A21G | 0.785 |
| A15U A21G C24U C33U A40C A43C C49U C55U C61U | ≤ 0.5 |
| A15U A21G C31G C49A | ≤ 0.5 |
| A15U A21G C49U | 0.556 |
| A15U A21G G25C C33A A37U | 0.554 |
| A15U A36C A40U A65U | ≤ 0.5 |
| A15U A36C G48C U59A C66U | ≤ 0.5 |
| A15U A36G | 0.665 |
| A15U A36G A37U A65U | ≤ 0.5 |
| A15U A36G C55G G56A | 0.535 |
| A15U A36G G51C C55G | ≤ 0.5 |
| A15U A36U A40U G68C | 0.643 |
| A15U A36U G48C C66U | ≤ 0.5 |
| A15U A37C A43U | 0.514 |
| A15U A37G A65C | ≤ 0.5 |
| A15U A37U C49G A65G | ≤ 0.5 |
| A15U A40G A65U | 0.516 |
| A15U A40U | 0.637 |
| A15U A40U C49U | 0.599 |

| Variant | yeast fitness |
| --- | --- |
| A15U A40U C61U A70G | 0.718 |
| A15U A40U G52A | ≤ 0.5 |
| A15U A40U G52A A65C | ≤ 0.5 |
| A15U A42C | 0.787 |
| A15U A42C U47A G63C A69C | ≤ 0.5 |
| A15U A42U C46U C55G | ≤ 0.5 |
| A15U A42U C49G C60A | ≤ 0.5 |
| A15U A43C G48A G68C | ≤ 0.5 |
| A15U A43G | 0.726 |
| A15U A43G U47A | 0.547 |
| A15U A43U | 0.826 |
| A15U A43U C46G C61A | ≤ 0.5 |
| A15U A43U C55G | ≤ 0.5 |
| A15U A43U G48A G68C | ≤ 0.5 |
| A15U A45C C49G G58C | ≤ 0.5 |
| A15U A45C C49U | 0.618 |
| A15U A45C C55U | ≤ 0.5 |
| A15U A45G | 0.732 |
| A15U A45U | 0.593 |
| A15U A45U A69C | 0.647 |
| A15U A45U G68C | ≤ 0.5 |
| A15U A45U G68C A70U | ≤ 0.5 |
| A15U A57C A65G | ≤ 0.5 |
